For orientation: half-life means the time in which the quantity being followed falls by half. For orientation: logP means a log measure of how a compound divides between an organic and an aqueous phase.

These results are taken from ChEMBL document CHEMBL1129793, “Quantitative structure-activity relationships for the in vitro antimycobacterial activity of pyrazinoic acid esters” (J Med Chem, 1996).

Data set [1] concerns Mycobacterium tuberculosis. Briefly: In vitro activity against Mycobacterium tuberculosis (ATCC 27294). It counts as functional. In short, it runs like this: (§1)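 Broth macrodilution MIC. Cultures were grown in modified Middlebrook 7H10 broth (agar and malachite green omitted) with 10% OADC and 0.05% Tween 80, shaken at 37 °C for 3 days, then diluted in 7H10 broth to 1 Klett unit/mL. Test agents were dissolved in water or DMSO and filter-sterilised, then serially diluted 2-fold in 7H10 broth at pH 5.8. Tubes were shaken at 37 °C for 7–10 days, with a drug-free control. MIC was the lowest concentration with no visible turbidity, expressed in mmol/L.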

The subject of data set [2] is Mycobacterium avium. Briefly: In vitro activity against Mycobacterium avium (ATCC49601). It counts as functional. Put shortly: as §1
Data set [3] deals with Mycobacterium tuberculosis. Briefly: In vitro activity against Mycobacterium tuberculosis (ATCC 35801). It counts as functional. Put shortly:
as §1

In data set [4] the test system is Mycobacterium avium. The data set is described as follows: In vitro activity against Mycobacterium avium (MAC-101). It counts as functional. In short, it runs like this:
as §1

Data set [5] relates to Mycobacterium kansasii. The data set is described as follows: In vitro activity against Mycobacterium kansasii (SWK). It counts as functional. Put shortly:
as §1

Data set [6] is described as follows: t1/2 (min) in equine serum. Conditions: horse. It counts as ADME, organism-based, Equus caballus. In short, it runs like this:
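Ester from a 1 mg/mL stock was mixed with 5% aqueous equine serum in 0.01 M KH2PO4, pH 7.2. Aliquots were taken at 0, 5, 10, 15, 30, 60 and 120 min and quenched with an equal volume of acetonitrile, then filtered. Remaining ester was measured by isocratic reverse-phase HPLC (80% acetonitrile/20% 0.1 M sodium acetate, pH 5.0), with UV detection at 265 nm against a standard curve. Half-life is the time to 50% conversion to the acid.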

A short description of data set [7]: Partition coefficient (logP). It counts as physicochemical. Conditions: octanol/water.
Data set [8] deals with Mycobacterium tuberculosis. Briefly: In vitro activity against Mycobacterium tuberculosis (ATCC 35828). It counts as functional. In short, it runs like this: as §1
In data set [9] the test system is Mycobacterium avium. Briefly: In vitro activity against Mycobacterium avium (MAC-101). It counts as functional. Put shortly:
as §1

Data set [10] can be described thus: T1/2 in equine serum. It counts as ADME, organism-based, Equus caballus. Conditions: horse. In short, it runs like this:
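Ester from a 1 mg/mL stock was mixed with 5% aqueous equine serum in 0.01 M KH2PO4, pH 7.2. Remaining ester was measured by isocratic reverse-phase HPLC (80% acetonitrile/20% 0.1 M sodium acetate, pH 5.0), with UV detection at 265 nm against a standard curve. Half-life is the time to 50% conversion to the acid.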

Data set [11] deals with Mycobacterium kansasii. Briefly: in vitro activity against Mycobacterium kansasii (SWK). It counts as functional. In short, it runs like this: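 M. kansasii clinical isolate SWK was grown 3 days at 37 °C with shaking in modified Middlebrook 7H10 broth with 10% OADC and 0.05% Tween 80, then diluted. It was tested in serial 2-fold dilutions in 7H10 broth at pH 5.8, shaken at 37 °C for 7–10 days, with a drug-free control. MIC was the lowest concentration giving no visible turbidity, expressed in mmol/L.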

The test system of data set [12] is Mycobacterium avium. Briefly: In vitro activity against Mycobacterium avium (ATCC 49601). It counts as functional. Put shortly:
as §1

For `COC(=O)c1cnc(C)cn1`, the “Log 1/MMIC” value in [1] was 0.978; in the data set on Mycobacterium avium [2] it was -0.226; in data set [3], 1.279; in the data set on Mycobacterium avium [4] it was -0.226; with Mycobacterium kansasii [5], 0.677; in [8], 0.978. In [6], this molecule showed a half-life of 20 h. Also, the logP in data set [7] is 0.15.
With `O=C(OCc1ccccc1)c1cnccn1`, the “Log 1/MMIC” value is on record as 0.525 in the data set with Mycobacterium avium [2], 0.525 with Mycobacterium avium [4], 2.331 with Mycobacterium kansasii [5] and 2.03 in [8]. In data set [6], this molecule showed a half-life of 0.0717 h. The log partition coefficient (logP) in data set [7] was found to be 1.49.
As to `CCCCCC(CC)OC(=O)c1cnc(C)cn1` (stereo not given), the “Log 1/MMIC” value is 1.194 in data set [1]; 0.592 in the data set with Mycobacterium avium [2]; 2.7 in data set [3]; 0.592 in the data set with Mycobacterium avium [4]; 1.796 in the data set on Mycobacterium kansasii [5]; 1.495 in data set [8]. Besides, the half-life in [6] amounted to 0.0167 h. Also, in data set [7], the logP turned out to be 3.72.
Turning to `CCCCCCC(C)OC(=O)c1cnc(F)cn1` (stereo not given), the “Log 1/MMIC” value came to 2.104 in data set [1]; 0.599 with Mycobacterium avium [2]; 1.803 in [3]; 0.9 in the data set on Mycobacterium avium [4]; 3.928 in the data set on Mycobacterium kansasii [5]; 1.803 in data set [8]. For the same molecule, the half-life in data set [6] worked out at 0.115 h. For the same molecule, the logP in data set [7] was 3.23.
As for `CCCCCCOC(=O)c1cnc(F)cn1`, the “Log 1/MMIC” value turned out to be 0.548 in the data set on Mycobacterium avium [2], 1.753 in [3], 0.548 in the data set with Mycobacterium avium [4] and 1.452 in the data set with Mycobacterium kansasii [5]. For the same molecule, the half-life in data set [6] stood at 0.0467 h. Moreover, the logP in data set [7] was 2.96.
For the molecule `COC(=O)c1cnc(OC)cn1`, the “Log 1/MMIC” value in the data set on Mycobacterium avium [2] is on record as -0.183; in the data set with Mycobacterium avium [4], -0.183; in the data set on Mycobacterium kansasii [5], 0.42. Also, in data set [6], the half-life was found to be 5 h. Further, the logP in [7] was determined as 0.74.
On to `CC(C)COC(=O)c1cnccn1`, for which the “Log 1/MMIC” value in data set [1] is reported as 1.955; with Mycobacterium avium [2], -0.152; in data set [3] it was 1.654; with Mycobacterium avium [4], -0.152; in the data set with Mycobacterium kansasii [5] it was 1.052; in data set [8], 1.654. In data set [6], this molecule displayed a half-life of 3.45 h. In [7], the logP was 1.07.
Consider `CCC(C)OC(=O)c1cnccn1` (stereo not given), for which the “Log 1/MMIC” value in data set [1] is reported as 1.353; with Mycobacterium avium [2] it was -0.755; in the data set on Mycobacterium avium [4], -0.152; with Mycobacterium kansasii [5], 1.052. Also, the half-life in data set [6] was 0.685 h. This molecule also returned a logP in data set [7] of 1.05.
Consider `COC(=O)c1cnccn1`, for which the “Log 1/MMIC” value in data set [1] is listed as 1.237; in the data set on Mycobacterium avium [2], -0.268; in data set [3], 0.936; with Mycobacterium avium [4], -0.268; with Mycobacterium kansasii [5], 0.334. In data set [6], the half-life stood at 7.83 h.
Take `CCCOC(=O)c1cnc(C)cn1`: the “Log 1/MMIC” value in data set [1] stood at 1.955; in the data set on Mycobacterium avium [2], 0.45; in [3], 1.654; with Mycobacterium avium [4], 0.45; in the data set with Mycobacterium kansasii [5] it was 1.353. For the same molecule, the half-life in data set [6] was found to be 2.07 h. The logP in [7] came out at 1.15.
In the case of `COC(=O)c1cnc(F)cn1`, the “Log 1/MMIC” value in [1] stood at 1.591; in the data set with Mycobacterium avium [2] it was 0.387; in the data set on Mycobacterium avium [4] it was 0.387; in the data set on Mycobacterium kansasii [5] it was 1.29. In addition, the half-life in data set [6] came to 3.7 h. Also, the logP in data set [7] was determined as 0.27.
As for `CCC(C)(CC)OC(=O)c1cnc(Cl)cn1`, the “Log 1/MMIC” value with Mycobacterium avium [9] is recorded as -0.023; in [1], 1.482; in [3], 1.482; with Mycobacterium kansasii [11] it was 2.084; with Mycobacterium avium [12], -0.023; in data set [8], 1.783. In addition, the half-life in data set [10] came to 17 h. Further, the logP in data set [7] stood at 2.74.
With `CCCCCCCCC(C)(C)OC(=O)c1cnc(Cl)cn1`, the “Log 1/MMIC” value is 0.388 in the data set on Mycobacterium avium [9]; 1.592 in data set [1]; 2.796 in [3]; 2.194 in the data set on Mycobacterium kansasii [11]; 0.388 with Mycobacterium avium [12]; 1.592 in data set [8]. The molecule further registered a half-life in [10] of 15.9 h. Also, the logP in data set [7] worked out at 5.51.
